Our source for the IC50 and inhibition values is ChEMBL document CHEMBL1155447 (J Med Chem, 2010).

The target in assay [1] is T1, Aromatase (Homo sapiens, UniProt P11511).
T1 sequence (P11511 whole entry): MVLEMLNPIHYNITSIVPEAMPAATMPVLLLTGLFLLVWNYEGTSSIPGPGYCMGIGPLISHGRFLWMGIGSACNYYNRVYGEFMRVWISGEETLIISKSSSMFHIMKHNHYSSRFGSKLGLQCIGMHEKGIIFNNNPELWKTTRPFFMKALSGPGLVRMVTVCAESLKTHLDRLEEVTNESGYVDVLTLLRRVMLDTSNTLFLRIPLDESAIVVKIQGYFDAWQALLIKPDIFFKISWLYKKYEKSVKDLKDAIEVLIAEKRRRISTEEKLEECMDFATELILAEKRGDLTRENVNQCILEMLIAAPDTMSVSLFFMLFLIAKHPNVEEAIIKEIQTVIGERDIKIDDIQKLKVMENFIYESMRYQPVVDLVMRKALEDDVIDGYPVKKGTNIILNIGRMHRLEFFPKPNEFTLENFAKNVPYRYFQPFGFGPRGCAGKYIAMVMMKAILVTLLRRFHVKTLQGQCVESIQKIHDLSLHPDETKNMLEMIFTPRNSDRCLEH

For assay [2], the target named is T2, Steroid 17-alpha-hydroxylase/17,20 lyase (Homo sapiens, UniProt P05093).
T2 sequence (P05093 whole entry): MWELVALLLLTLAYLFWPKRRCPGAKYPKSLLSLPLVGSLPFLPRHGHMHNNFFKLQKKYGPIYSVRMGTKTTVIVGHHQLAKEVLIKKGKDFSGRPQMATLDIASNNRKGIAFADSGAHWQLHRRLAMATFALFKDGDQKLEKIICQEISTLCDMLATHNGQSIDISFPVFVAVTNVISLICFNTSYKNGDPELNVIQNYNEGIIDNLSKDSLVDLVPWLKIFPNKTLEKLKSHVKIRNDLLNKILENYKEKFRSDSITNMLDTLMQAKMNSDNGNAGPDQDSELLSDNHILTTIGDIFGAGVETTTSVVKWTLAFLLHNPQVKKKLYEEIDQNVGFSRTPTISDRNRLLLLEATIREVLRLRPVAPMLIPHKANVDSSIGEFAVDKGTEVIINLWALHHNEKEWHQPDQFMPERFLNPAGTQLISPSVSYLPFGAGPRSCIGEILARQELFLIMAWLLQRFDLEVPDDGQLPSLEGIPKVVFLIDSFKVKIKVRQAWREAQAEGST
Put plainly: Inhibition of human CYP17 expressed in Escherichia coli at 2.5 uM.

Assay [3] deals with T2, Steroid 17-alpha-hydroxylase/17,20 lyase. Nature of the assay: Inhibition of human CYP17 expressed in Escherichia coli.
For assay [4], the target named is T1, Aromatase. Put plainly: Inhibition of aromatase from human placental microsomes at 10 uM. The gist of the method: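 Human placental microsomes were incubated with 1β[3H]androstenedione (500 nM) as substrate. Aromatization was quantified by measuring the tritiated water formed, and results are reported as % inhibition at 10 μM test concentration. Fadrozole served as the positive control.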

In the case of `c1ccc(Oc2ccccc2Cn2ccnc2)cc1`, in assay [1], it took 0.389 µM to reach half-maximal inhibition (IC50). Testing at 2.5 µM in assay [2] gave an inhibition of 8%.
`O=c1c2ccccc2sc2c(Cn3ccnc3)cccc12`: in assay [1], the IC50 (commonly the concentration that inhibits the measured activity by half) was 0.00398 µM. For the same compound, the inhibition – broadly, the percentage by which the read-out fell short of the control – at 2.5 µM in assay [2] turned out to be 28%.
In the same order, the values of `O=c1c2ccccc2oc2ccc(Cn3ccnc3)cc12` are 7.9 µM and 11%.
On to `O=c1c2ccccc2oc2cccc(Cn3ccnc3)c12`, for which the results for the IC50 in assay [3] and in assay [1] were 0.88 µM and 0.15 µM, respectively.
`O=[N+]([O-])c1ccc(Cn2ccnc2)c(Oc2ccccc2)c1` displayed an IC50 in assay [1] of 0.0114 µM.
In turn, `O=c1c2ccccc2oc2c(Cn3ccnc3)cc([N+](=O)[O-])cc12` displayed an IC50 in assay [1] of 0.053 µM.
`O=c1c2ccccc2oc2c(Cn3ccnc3)c([N+](=O)[O-])ccc12` gave an IC50 in assay [1] of 1.9 µM. This compound yielded an inhibition at 2.5 µM in assay [2] of 9%.
Take `O=c1c2ccccc2sc2c(Cn3ccnc3)ccc([N+](=O)[O-])c12`: the IC50 in assay [1] is 0.0165 µM. The same compound yielded an inhibition at 2.5 µM in assay [2] of 5%.
`O=c1c2cccnc2oc2c(Cn3ccnc3)ccc([N+](=O)[O-])c12`: the IC50 in assay [1] turned out to be 0.101 µM. That is a sub-micromolar value.
`O=c1c2ccccc2oc2c(Cn3ccnc3)cccc12` returned a concentration for half-maximal inhibition (IC50) in assay [1] of 0.017 µM. In addition, the inhibition at 2.5 µM in assay [2] is 17%.
For `O=[N+]([O-])c1ccc(Cn2ccnc2)c(Sc2ccccc2)c1`, the IC50 in assay [1] is 0.00559 µM. Moreover, at 2.5 µM the inhibition in assay [2] was 17%.
In turn, `CC(=O)N1CCN(c2ccc(OCC3COC(Cn4ccnc4)(c4ccc(Cl)cc4Cl)O3)cc2)CC1` (stereo not given) [KETOCONAZOLE] came in with an inhibition at 10 µM in assay [4] of 17.7%.
